This is a sample that favours compounds with a hit; in the whole collection about 1.3% have one here.
MT1-MMP act inh: MT1-MMP (human) activation inhibition; HT1080 RFP-PRO-GFP cells, GFP/RFP ratio fluorescence, overnight; percent of plate control window, DMSO zero; GFP/RFP ratio change, % at 20 µM; 360,000 tested, 0.061% active; P50281;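 active = GFP/RFP ratio change of at least 30% with cell ATP level not reduced by more than half and red fluorescence within 50% of control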
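Compound: 20 µM single dose, 1% DMSO / System: HT1080 RFP-PRO-GFP cells / Controls: DMSO and RFP-L50D-GFP cell wells / Read-out basis: GFP/RFP fluorescence ratio / Schedule: overnight compound exposure at 37 °C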
SKN-1 block: inhibitors of C. elegans SKN-1; inhibition, % at 21.8 µM; C. elegans VP596 Pgst-4::GFP/RFP ratio, acrylamide-induced, 24 h; 360,000 tested, 0.49% active; AID 624304;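 active = interference check ratio from 0.5 to 1.5 plus GFP to RFP signal ratio inhibition reaching or exceeding a fixed threshold, cut at about 30% in these data, passing the limit was not always enough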
DAGLB inhibitor: diacylglycerol lipase beta (human) inhibition | Q8NCG7 | HEK293T DAGLB membrane lysate, EnzChek fluorogenic substrate | inhibition, % at 5.17 µM | 340,000 tested, 0.059% active; in the data active = inhibition above about 34%;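 note: 0% = enzyme with vehicle and 100% = wells lacking enzyme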
Target sequence (Q8NCG7 whole entry, looked up): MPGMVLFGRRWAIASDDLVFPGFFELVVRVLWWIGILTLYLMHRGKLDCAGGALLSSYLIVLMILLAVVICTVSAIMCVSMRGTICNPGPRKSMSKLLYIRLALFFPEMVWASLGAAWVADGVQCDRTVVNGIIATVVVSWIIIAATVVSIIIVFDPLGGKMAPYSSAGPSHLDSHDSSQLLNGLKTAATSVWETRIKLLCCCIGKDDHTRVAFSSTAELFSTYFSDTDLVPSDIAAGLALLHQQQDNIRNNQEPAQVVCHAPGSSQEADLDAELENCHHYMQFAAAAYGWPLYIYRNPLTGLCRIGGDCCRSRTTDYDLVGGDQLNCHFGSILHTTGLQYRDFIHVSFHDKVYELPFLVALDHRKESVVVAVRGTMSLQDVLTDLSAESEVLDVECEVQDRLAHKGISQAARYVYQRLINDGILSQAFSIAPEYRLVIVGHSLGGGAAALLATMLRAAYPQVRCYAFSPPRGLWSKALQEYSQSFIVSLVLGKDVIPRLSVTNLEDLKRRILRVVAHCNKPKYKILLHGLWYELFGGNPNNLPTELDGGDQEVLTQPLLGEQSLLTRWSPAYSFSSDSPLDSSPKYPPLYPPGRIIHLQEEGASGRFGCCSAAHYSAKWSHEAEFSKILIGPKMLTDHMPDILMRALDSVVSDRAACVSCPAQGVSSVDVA
hiPSC survival: enhancers of human iPSC single-cell survival | hiPSC single-cell survival, ATPlite luminescence; 100% = ROCK inhibitor wells, 0% = DMSO | 360,000 tested, 0.044% active | survival enhancement, % at 20 µM; in the data active = survival enhancement above about 18%;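 note: cells exposed to compounds for 16 hours before the ATP read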
FAS TE block: blocks the thioesterase domain of human fatty acid synthase; 360,000 tested, 0.67% active; recombinant FAS-TE, OMFH fluorogenic substrate, fluorescence endpoint; P49327; inhibition, % at 15 µM; AID 602261;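 active = compounds whose normalised, plate-corrected inhibition of enzyme fluorescence in the single-dose primary screen is 50% or more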;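 note: 0% = DMSO with enzyme and 100% = substrate without enzyme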
* = called active by the depositor.

How did CCCNC(=O)N[C@H]1C=C[C@H](CC(=O)NC2CCCCC2)O[C@@H]1CO do in these assays?
MT1-MMP act inh: 3; SKN-1 block: 6

Results for Cc1cnc(C(=O)Nc2cccc3ncccc23)cn1 ?
MT1-MMP act inh: 5; SKN-1 block: -12; DAGLB inhibitor: 2; hiPSC survival: 1; FAS TE block: -13

How did Clc1cc(NCc2cccs2)ccc1N1CCOCC1 do in these assays?
MT1-MMP act inh: 1; SKN-1 block: 39*; DAGLB inhibitor: 0; hiPSC survival: 0; FAS TE block: 2

Results for O=C(NCc1cccnc1)c1csc([C@@H]2O[C@H](CO)[C@H](O)[C@H](O)[C@H]2O)n1 ?
MT1-MMP act inh: -7; SKN-1 block: 17; hiPSC survival: 1; FAS TE block: -6

How did CN(C)Cc1csc(Nc2ccc(C(F)(F)F)cn2)n1 do in these assays?
MT1-MMP act inh: 0; SKN-1 block: 12; hiPSC survival: -3; FAS TE block: -6

What do the screens show for `C=CCC[C@@H](CCCCC)OC(=O)/C=C/[C@@H](O)[C@H](O)C[C@@H](O)CC=C`?
MT1-MMP act inh: 7; SKN-1 block: 9; hiPSC survival: 1; FAS TE block: -2

How did CC(=O)Nc1nc(-c2ccc([N+](=O)[O-])cc2)cs1 do in these assays?
MT1-MMP act inh: 3; SKN-1 block: 1; DAGLB inhibitor: 0; hiPSC survival: -2; FAS TE block: 1

Results for Clc1ccc(-c2csc(N3CCSCC3)n2)cc1 ?
MT1-MMP act inh: -4; SKN-1 block: 50*; DAGLB inhibitor: -12; hiPSC survival: -2; FAS TE block: 38

Results for CC[C@@H]1Cc2[nH][nH]c(=O)c2[C@H](c2ccc(Cl)cc2)O1 ?
MT1-MMP act inh: 5; SKN-1 block: 14; hiPSC survival: 0; FAS TE block: -10

What do the screens show for `COc1ccc(CCNC(=O)C2CC(c3ccc([N+](=O)[O-])cc3)=NO2)cc1` (centres undefined)?
MT1-MMP act inh: 1; SKN-1 block: 5; DAGLB inhibitor: 2; hiPSC survival: 4; FAS TE block: 6

What do the screens show for `CC(=O)Nc1ccc(-c2ccnc3c2CC(C(=O)Nc2cccnc2)O3)cc1` (centres undefined)?
MT1-MMP act inh: -4; SKN-1 block: 12; hiPSC survival: -1; FAS TE block: -5

How did C[C@H]1CN([C@@H](C)CO)C(=O)CCCn2cc(nn2)CO[C@@H]1CN(C)C(=O)Nc1ccc2c(c1)OCCO2 do in these assays?
MT1-MMP act inh: 5; SKN-1 block: 9; DAGLB inhibitor: -4; hiPSC survival: -2; FAS TE block: -4

Results for CCOC(=O)c1cc(OC(C)=O)c2ccc(OC)c(OC)c2c1 ?
MT1-MMP act inh: -2; SKN-1 block: 5; DAGLB inhibitor: -11; hiPSC survival: 3; FAS TE block: 0

How did CCOC(=O)c1c(-c2ccc(-c3ccccc3)cc2)csc1NC(=O)CNCCN(C)C do in these assays?
MT1-MMP act inh: 5; SKN-1 block: 52*; DAGLB inhibitor: -3; hiPSC survival: 0; FAS TE block: 15

Results for Cc1ccc(S(=O)(=O)NC(=O)C2(C)CCN2C(=O)C2CC2)cc1 (centres undefined) ?
MT1-MMP act inh: -6; SKN-1 block: 13; hiPSC survival: 6; FAS TE block: -5

What do the screens show for `Cc1ccc(NC(=O)CSCc2cc(=O)n3ccsc3n2)cc1`?
MT1-MMP act inh: -5; SKN-1 block: 34*; DAGLB inhibitor: -2; hiPSC survival: -1; FAS TE block: -7

How did Clc1ccc(-c2cc(CSc3ccccc3)on2)cc1 do in these assays?
MT1-MMP act inh: -1; SKN-1 block: 45*; DAGLB inhibitor: -27; hiPSC survival: 0; FAS TE block: 24

How did CCN(CC)CCC(c1cc(OC)c(OC)c(OC)c1)c1c(OC)cc(OC)c2c(C)cc(=O)oc12 (centres undefined) do in these assays?
MT1-MMP act inh: -2; SKN-1 block: 40*; DAGLB inhibitor: -4; hiPSC survival: -2; FAS TE block: 0

How did Cc1cc(NC(=O)Cc2ccsc2)ccc1Br do in these assays?
MT1-MMP act inh: 0; SKN-1 block: 63*; DAGLB inhibitor: -5; hiPSC survival: 0; FAS TE block: 7

Assay outcomes (PubChem)
